Measurements: ChEMBL document CHEMBL1806428, “Design and synthesis of spiro derivatives of parthenin as novel anti-cancer agents” (Eur J Med Chem, 2011)
The source made the active and inactive calls. No cut-off for these calls is given here.

Experiments:
[1] = Partition coefficient, log P of the compound; assay type: physicochemical; details: octanol/water
SW-620 [2] = test: Cytotoxicity against human SW620 cells assessed as cell growth after 48 hrs by sulforhodamine B assay; assay type: functional, cell-based; details: Homo sapiens, SW-620, 48 h
How it was run: (§1)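 Log-phase cells seeded at 10^4/well and allowed to attach for 24 h at 37 °C, 5% CO2. Exposed for 48 h to 0.1–100 (1:10 serial dilutions), four replicate wells per condition. Fixed with cold 50% TCA for 1 h at 4 °C, stained with sulforhodamine B, dye dissolved in Tris, OD read at 540 nm. Blank-subtracted growth expressed relative to untreated cells (100%); IC50 reported.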

PC-3 = test: Cytotoxicity against human PC3 cells assessed as cell growth after 48 hrs by sulforhodamine B assay; assay type: functional, cell-based; details: Homo sapiens, PC-3, 48 h; how it was run: as §1
DU-145 = test: Cytotoxicity against human DU145 cells assessed as cell growth after 48 hrs by sulforhodamine B assay; assay type: functional, cell-based; details: Homo sapiens, DU-145, 48 h; how it was run: as §1
[3] = Antitumor activity against mouse Ehrlich Ascites tumor xenografted in Swiss albino mouse assessed as tumor growth inhibition at 20 mg/kg, ip administered for 9 days measured on day 13; assay type: functional; details: route intraperitoneal, read-out: GI
[4] = Antitumor activity against mouse Ehrlich Ascites tumor xenografted in Swiss albino mouse assessed as decrease in tumor weight at 20 mg/kg, ip administered for 9 days (reference value: 1708+/-51.07 mg); assay type: functional; details: route intraperitoneal
SW-620 [5] = test: Induction of apoptosis in human SW620 cells assessed as DNA fragmentation at 5 uM after 6 hrs by gel electrophoresis; assay type: functional, cell-based
SW-620 [6] = test: Cell cycle arrest in human SW620 cells assessed as increase in sub-G1 DNA content at 5 uM after 24 hrs using propidium iodide staining by flow cytometry (reference value: 3.45%); assay type: functional

| SMILES | logP [1] | IC50 (SW-620 [2]) [µM] | IC50 (PC-3) [µM] | IC50 (DU-145) [µM] | inhibition in vivo at 20 mg/kg [3] [%] | Activity [4] [mg] | Activity (SW-620 [5]) | Activity (SW-620 [6]) [%] |
| --- | --- | --- | --- | --- | --- | --- | --- | --- |
| COc1ccc(C2=NO[C@]3(C2)C(=O)O[C@@H]2[C@H]3CC[C@H](C)[C@]3(O)C=CC(=O)[C@@]23C)cc1OC | 1.06 | 86 | 25 | 84 | – | – | – | – |
| C[C@H]1CC[C@@H]2[C@@H](OC(=O)[C@]23CC(c2ccc(N(C)C)cc2)=NO3)[C@]2(C)C(=O)C=C[C@@]12O | 1.51 | 5.1 | 6.3 | 4.5 | – | – | – | – |
| O=c1[nH]cc(F)c(=O)[nH]1 [FLUOROURACIL] | – | – | – | – | 51.3 | 832.28 | – | – |
| C[C@H]1CC[C@@H]2[C@@H](OC(=O)[C@]23CC(c2ccc(F)cc2)=NO3)[C@]2(C)C(=O)C=C[C@@]12O | 1.57 | 3.6 | 27 | 13 | – | – | – | – |
| C[C@H]1CC[C@@H]2[C@@H](OC(=O)[C@]23CC(c2ccccc2F)=NO3)[C@]2(C)C(=O)C=C[C@@]12O | 1.57 | 11 | 8.2 | 24 | – | – | – | – |
| C[C@H]1CC[C@@H]2[C@@H](OC(=O)[C@]23CC(c2ccccc2[N+](=O)[O-])=NO3)[C@]2(C)C(=O)C=C[C@@]12O | 1.37 | 40 | 37 | 34 | – | – | – | – |
| C[C@H]1CC[C@@H]2[C@@H](OC(=O)[C@]23CN3c2cccc(Cl)c2)[C@]2(C)C(=O)C=C[C@@]12O | 2.03 | 48.4 | 86.1 | 39.5 | – | – | – | – |
| C[C@H]1CC[C@@H]2[C@@H](OC(=O)[C@]23CC(c2ccc([N+](=O)[O-])cc2)=NO3)[C@]2(C)C(=O)C=C[C@@]12O | 1.37 | 9 | 12 | 7 | – | – | – | – |
| C[C@H]1CC[C@@H]2[C@@H](OC(=O)[C@]23CC(c2ccc(Cl)cc2)=NO3)[C@]2(C)C(=O)C=C[C@@]12O | 2.09 | 51 | 49 | 43 | – | – | – | – |
| Cc1ccc(N2C[C@]23C(=O)O[C@@H]2[C@H]3CC[C@H](C)[C@]3(O)C=CC(=O)[C@@]23C)cc1 | 1.83 | 32 | 25 | 36 | – | – | – | – |
| C[C@H]1CC[C@@H]2[C@@H](OC(=O)[C@]23CC(c2cccc([N+](=O)[O-])c2)=NO3)[C@]2(C)C(=O)C=C[C@@]12O | 1.37 | 49 | 55 | 51 | – | – | – | – |
| Cc1cccc(N2C[C@]23C(=O)O[C@@H]2[C@H]3CC[C@H](C)[C@]3(O)C=CC(=O)[C@@]23C)c1 | 1.83 | 15 | 61.5 | 62.5 | – | – | – | – |
| C[C@H]1CC[C@@H]2[C@@H](OC(=O)[C@]23CC(c2ccc(C#N)cc2)=NO3)[C@]2(C)C(=O)C=C[C@@]12O | 1.17 | 53 | 32 | 26 | – | – | – | – |
| C[C@H]1CC[C@@H]2[C@@H](OC(=O)[C@]23CC(c2ccccc2Br)=NO3)[C@]2(C)C(=O)C=C[C@@]12O | 2.22 | 44 | 51 | 18 | – | – | – | – |
| Cc1ccccc1N1C[C@]12C(=O)O[C@@H]1[C@H]2CC[C@H](C)[C@]2(O)C=CC(=O)[C@@]12C | 1.83 | 22 | 12.5 | 30 | – | – | – | – |
| Cc1cccc(C2=NO[C@]3(C2)C(=O)O[C@@H]2[C@H]3CC[C@H](C)[C@]3(O)C=CC(=O)[C@@]23C)c1 | 1.86 | 15 | 66.6 | 28 | – | – | – | – |
| C[C@H]1CC[C@@H]2[C@@H](OC(=O)[C@]23CC(c2ccc(O)cc2)=NO3)[C@]2(C)C(=O)C=C[C@@]12O | 0.932 | 89 | 20 | 93 | – | – | – | – |
| COc1ccc(C2=NO[C@]3(C2)C(=O)O[C@@H]2[C@H]3CC[C@H](C)[C@]3(O)C=CC(=O)[C@@]23C)cc1 | 1.47 | 41 | 35 | 20 | – | – | – | – |

| SMILES | logP [1] | IC50 (SW-620 [2]) [µM] | IC50 (PC-3) [µM] | IC50 (DU-145) [µM] | inhibition in vivo at 20 mg/kg [3] [%] | Activity [4] [mg] | Activity (SW-620 [5]) | Activity (SW-620 [6]) [%] |
| --- | --- | --- | --- | --- | --- | --- | --- | --- |
| C[C@H]1CC[C@@H]2[C@@H](OC(=O)[C@]23CN3c2ccccc2)[C@]2(C)C(=O)C=C[C@@]12O | 1.38 | 87.7 | 10.6 | 31.4 | – | – | – | – |
| C[C@H]1CC[C@@H]2[C@@H](OC(=O)[C@]23CC(c2ccccc2)=NO3)[C@]2(C)C(=O)C=C[C@@]12O | 1.41 | 45.4 | 46 | 39.8 | – | – | – | – |
| C[C@H]1CC[C@@H]2[C@@H](OC(=O)[C@]23CC(c2c(Cl)cccc2Cl)=NO3)[C@]2(C)C(=O)C=C[C@@]12O | 2.67 | 43 | 56 | 38 | – | – | – | – |
| Cc1ccccc1C1=NO[C@]2(C1)C(=O)O[C@@H]1[C@H]2CC[C@H](C)[C@]2(O)C=CC(=O)[C@@]12C | 1.86 | 5 | 10 | 12 | – | – | – | – |
| C[C@H]1CC[C@@H]2[C@@H](OC(=O)[C@]23CN3c2ccccc2[N+](=O)[O-])[C@]2(C)C(=O)C=C[C@@]12O | 1.31 | 33 | 10 | 28 | – | – | – | – |
| C[C@H]1CC[C@@H]2[C@@H](OC(=O)[C@]23CC(c2ccccc2Cl)=NO3)[C@]2(C)C(=O)C=C[C@@]12O | 2.09 | 9 | 12 | 19 | – | – | – | – |
| COc1cc(C2=NO[C@]3(C2)C(=O)O[C@@H]2[C@H]3CC[C@H](C)[C@]3(O)C=CC(=O)[C@@]23C)ccc1O | 0.75 | 88 | 16 | 71 | – | – | – | – |
| CC[C@@]1(O)C(=O)OCc2c1cc1n(c2=O)Cc2cc3ccccc3nc2-1 [CAMPTOTHECIN] | – | – | – | – | – | – | Active | 60 |
| Cc1ccc(C2=NO[C@]3(C2)C(=O)O[C@@H]2[C@H]3CC[C@H](C)[C@]3(O)C=CC(=O)[C@@]23C)cc1 | 1.86 | 2.5 | 14 | 14 | – | – | – | – |
| COc1ccccc1N1C[C@]12C(=O)O[C@@H]1[C@H]2CC[C@H](C)[C@]2(O)C=CC(=O)[C@@]12C | 1.41 | 47.3 | 52 | 27 | – | – | – | – |
| C[C@H]1CC[C@@H]2[C@@H](OC(=O)[C@]23CN3c2cccc([N+](=O)[O-])c2)[C@]2(C)C(=O)C=C[C@@]12O | 1.31 | 61 | 10.1 | 30 | – | – | – | – |
| C[C@H]1CC[C@@H]2[C@@H](OC(=O)[C@]23CC(c2cccc(Cl)c2)N(c2ccccc2)O3)[C@]2(C)C(=O)C=C[C@@]12O (mixture of isomers) | 3.87 | – | – | – | – | – | – | – |
| Cc1ccc(C2C[C@@]3(ON2c2ccccc2)C(=O)O[C@@H]2[C@H]3CC[C@H](C)[C@]3(O)C=CC(=O)[C@@]23C)cc1 (mixture of isomers) | 3.64 | – | – | – | – | – | – | – |
| COC(=O)c1cccc(N2C[C@]23C(=O)O[C@@H]2[C@H]3CC[C@H](C)[C@]3(O)C=CC(=O)[C@@]23C)c1 | 1.52 | 30 | 10.1 | 18.5 | – | – | – | – |
| C[C@H]1CC[C@@H]2[C@@H](OC(=O)[C@]23CC(c2c(F)cccc2F)N(c2ccccc2)O3)[C@]2(C)C(=O)C=C[C@@]12O (mixture of isomers) | 3.42 | – | – | – | – | – | – | – |
| C[C@H]1CC[C@@H]2[C@@H](OC(=O)[C@]23CC(c2cccc(F)c2)N(c2ccccc2)O3)[C@]2(C)C(=O)C=C[C@@]12O (mixture of isomers) | 3.35 | – | – | – | – | – | – | – |
| COc1ccc(N2C[C@]23C(=O)O[C@@H]2[C@H]3CC[C@H](C)[C@]3(O)C=CC(=O)[C@@]23C)cc1 | 1.41 | 30 | 12 | 78 | – | – | – | – |
